# Source: ChEMBL document CHEMBL4359825, “Synthesis of novel S-linked dihydroartemisinin derivatives and evaluation of their anticancer activity” (Eur J Med Chem, 2019)
# Active and inactive are the calls of the source. The rule behind the calls is not given here.
# How the values were obtained:
# [1] = system: PC-3; experiment: Cytotoxicity against human PC3 cells assessed as reduction in cell viability at 3 to 10 uM pretreated with NAC for 2 hrs followed by compound addition and measured after 72 hrs by MTT assay; format: functional, cell-based
# In short: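 PC-3 cells in 96-well plates pretreated 2 h with N-acetyl cysteine (20 μM), then exposed to 3 or 10 μM test agent for 72 h. Viability read by MTT as in the standard protocol, absorbance 570 nm, relative to DMSO control. Three separate experiments.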
# [2] = system: A-431; experiment: Anticancer activity against human A431 cells assessed as cell viability measured after 72 hrs by MTT assay (reference value: 100 +/- 11.7 %); format: functional; design: concentration or dose not given beside the values
# [3] = system: PC-3; experiment: Antimigratory activity against human PC3 cells assessed as reduction in cell migration at 3 to 10 uM measured upto 24 hrs by scratch wound healing assay; format: functional, cell-based
# In short: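 Wound healing: PC-3 seeded 3 × 10^5/well, grown to a monolayer at 37 °C, 5% CO2. Scratch made with a pipette tip, detached cells washed off, then 3 or 10 μM added.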
# [4] = system: PC-3; experiment: Induction of apoptosis in human PC3 cells assessed as cell shrinkage at 3 to 10 uM after 72 hrs by phase contrast microscopy; format: functional, cell-based
# In short: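 PC-3 cells in exponential growth exposed to 3 or 10 μM for 72 h, washed gently with PBS, and apoptotic morphology recorded by phase-contrast microscopy.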
# [5] = system: PC-3; experiment: Cell cycle arrest in human PC3 cells assessed as accumulation at S phase at 3 uM measured after 48 hrs by RNase/propidium iodide staining based flow cytometry analysis (reference value: 22.40 %); format: functional
# [6] = system: PC-3; experiment: Induction of apoptosis in human PC3 cells assessed as down-regulation of BCL-xL expression measured after 72 hrs by Western blot analysis; format: functional, cell-based
# In short: (§1)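 Western blot: PC-3 seeded 1.25 × 10^5/well, exposed to 0.1–10 μM for 72 h. Lysed in 2× SDS buffer and sonicated; 20–25 μg protein run on 12% SDS gel, transferred to PVDF, blocked in 5% BSA/TBST. Primary antibodies overnight, secondary 1 h; ECL detection, β-actin loading control.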
# [7] = system: PC-3; experiment: Upregulation of NOXA mRNA expression in human PC3 cells at 3 to 10 uM measured after 72 hrs by TRIzol dye based RT-PCR analysis; format: functional, cell-based
# In short: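 PC-3 cells (1.25×10^5 per well) treated 72 h at 3 or 10 μM; total RNA by TRIzol, cDNA from 2 μg; SYBR real-time PCR, 95 °C 10 min then 40 cycles 95 °C 15 s/60 °C; Ct normalised to GAPDH, relative expression by 2^-ΔΔCt; three experiments.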
# [8] = system: PC-3; experiment: Induction of apoptosis in human PC3 cells assessed as nuclear condensation at 3 to 10 uM after 72 hrs by Hoechst 33342 staining based fluorescence microscopy; format: functional, cell-based
# In short: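 PC-3 cells treated 72 h with 3 or 10 μM, stained with Hoechst 33342 for 15 min at room temperature in the dark, washed with PBS, and nuclei examined by fluorescence microscopy for condensation.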
# [9] = system: A549; experiment: Anticancer activity against human A549 cells assessed as cell viability measured after 72 hrs by MTT assay (reference value: 100 +/- 9.6 %); format: functional; design: concentration or dose not given beside the values
# [10] = system: PC-3; experiment: Antimetastatic activity against human PC3 cells assessed as inhibition of MMP-9 at 3 to 10 uM measured after 48 hrs by gelatin zymography; format: functional, cell-based
# In short: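 PC-3 monolayers scratched, then treated with 3 or 10 μM for 48 h in serum-containing medium, then 24 h in serum-free medium. Conditioned medium run non-reduced on 7.5% SDS-PAGE containing gelatin 4 mg/mL. Gel washed in 2.5% Triton X-100, incubated 24 h at 37 °C in Tris pH 7.5 with CaCl2/ZnCl2, Coomassie stained; lysis seen as clear bands.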
# [11] = system: PC-3; experiment: Cell cycle arrest in human PC3 cells assessed as accumulation at G2/M phase at 3 uM measured after 48 hrs by RNase/propidium iodide staining based flow cytometry analysis (reference value: 34.95 %); format: functional
# [12] = system: PC-3; experiment: Antimigratory activity against human PC3 cells assessed as reduction in cell migration at 3 to 10 uM measured after 48 hrs by transwell assay; format: functional, cell-based
# In short: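 Transwell migration through 8.0 μm polycarbonate membranes: 40,000 PC-3 cells in serum-free medium in the upper chamber with 3 or 10 μM; RPMI-1640 with 10% FBS below. After 48 h, non-migrated cells swabbed off. Migrated cells fixed in 75% ethanol for 10 min, Hoechst stained and counted per field versus DMSO.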
# [13] = system: PC-3; experiment: Antimigratory activity against human PC3 cells assessed as reduction in cell migration at 10 uM measured upto 24 hrs in presence of pan-caspase inhibitor Z-VAD-fmk by scratch wound healing assay; format: functional, cell-based
# In short: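 PC-3 monolayers pretreated 2 h with pan-caspase inhibitor Z-VAD-FMK (10 μM) before scratching and treatment with test agent. Wound closure imaged by phase contrast at 0, 12 and 24 h.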
# [14] = system: A-431; experiment: Anticancer activity against human A431 cells assessed as reduction in cell viability measured after 72 hrs by MTT assay; format: functional, cell-based; details: A-431, 72 h
# [15] = system: PC-3; experiment: Downregulation of Pin1 in human PC3 cells harboring siRNA measured after 72 hrs by Western blot analysis; format: functional, cell-based
# In short: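 PC-3 cells (1.5 × 10^5/well) transfected with Pin1 siRNA (25 nM) using Lipofectamine RNAiMAX in Opti-MEM, alone or with test agent, for 72 h. Pin1 assessed by western blot with β-actin loading control.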
# [16] = target: Peptidyl-prolyl cis-trans isomerase NIMA-interacting 1 (Homo sapiens) (UniProt Q13526); experiment: Inhibition of Pin1 in human PC3 cells assessed as downregulation of cyclin D1 measured after 72 hrs by Western blot analysis; format: cell-based
# Sequence of Peptidyl-prolyl cis-trans isomerase NIMA-interacting 1 (Homo sapiens) (Q13526 whole entry): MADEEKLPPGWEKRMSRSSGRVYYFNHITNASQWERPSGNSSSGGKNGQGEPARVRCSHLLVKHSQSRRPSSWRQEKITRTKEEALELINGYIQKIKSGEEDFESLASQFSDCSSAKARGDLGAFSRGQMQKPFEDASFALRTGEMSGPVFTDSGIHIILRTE
# In short: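 PC-3 cells (1.25×10^5 per well) exposed 72 h to 0.1, 0.3, 1, 3 or 10 μM; lysed in 2× SDS buffer, sonicated, BCA-quantified; 20-25 μg protein on 12% SDS gel, PVDF, 5% BSA block, primary antibody overnight, secondary 1 h; ECL detection, β-actin loading control.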
# [17] = system: MDA-MB-231; experiment: Anticancer activity against human MDA-MB-231 cells assessed as reduction in cell viability measured after 72 hrs by MTT assay; format: functional, cell-based; details: MDA-MB-231, 72 h
# [18] = system: PC-3; experiment: Cell cycle arrest in human PC3 cells assessed as accumulation at S phase at 10 uM measured after 48 hrs by RNase/propidium iodide staining based flow cytometry analysis (reference value: 22.40 %); format: functional
# [19] = system: PC-3; experiment: Downregulation of cMyc in human PC3 cells at 3 to 10 uM measured after 72 hrs by Western blot analysis; format: functional, cell-based; in short: as §1
# [20] = system: PC-3; experiment: Downregulation of PCNA mRNA expression in human PC3 cells at 3 to 10 uM measured after 72 hrs by TRIzol dye based RT-PCR analysis; format: functional, cell-based
# In short: (§2)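 PC-3 (1.25 × 10^5/well) treated 72 h with 3 or 10 μM. Total RNA extracted with TRIzol; cDNA made from 2 μg RNA. SYBR qPCR: 95 °C 10 min, then 40 cycles of 95 °C/60 °C. Expression normalised to GAPDH by 2^-ΔΔCt; three experiments.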
# [21] = system: PC-3; experiment: Induction of apoptosis in human PC3 cells assessed as decrease in pro-caspase-9 level after 72 hrs by Western blot analysis; format: functional, cell-based; in short: as §1
# [22] = system: PC-3; experiment: Downregulation of cyclinB1 mRNA expression in human PC3 cells at 3 to 10 uM measured after 72 hrs by TRIzol dye based RT-PCR analysis; format: functional, cell-based; in short: as §2
structure (smiles),measurement,setting,value
COC(=O)Cc1ccc(S[C@@H]2O[C@@H]3O[C@@]4(C)CC[C@H]5[C@H](C)CC[C@@H]([C@H]2C)[C@@]35OO4)cc1,Activity,[1],inactive
same,Activity,[2],35%
same,Activity,[3],Active
same,Activity,[4],Active
same,Activity,[5],13.26%
same,Activity,[6],Dose-dependent effect
same,Activity,[7],Active
same,Activity,[8],Active
same,Activity,[9],68%
same,inhibition,[10],Dose-dependent effect
same,Activity,[11],32.24%
same,Activity,[12],Active
same,inhibition,[13],inactive
same,IC50,[14],13.3 µM
same,Activity,[15],Active
same,inhibition,[16],Dose-dependent effect
same,IC50,[17],9.03 µM
same,Activity,[18],13.21%
same,Activity,[19],Active
same,Activity,[20],Active
same,Activity,[21],Dose-dependent effect
same,Activity,[22],Active
